Laboratory results: article PMC10925246 (bioRxiv, 2024)
Ends that are not written are not given here.

Columns and labels:
P. aeruginosa PA14 [1] = format: cell-based, Pseudomonas aeruginosa; details: for minimum inhibitory concentration (MIC): PA14, CFU assay
P. aeruginosa PA14 [2] = test: Polyamine toxicity for PA14; format: cell-based, Pseudomonas aeruginosa; details: 10^6 cfu/ml PA14, 30 mOsm/l, alamarBlue; n = 3 experiments
[3] = test system: ^14C-spermidine uptake by PA14; test: Polyamine transport assay; format: cell-based, Pseudomonas aeruginosa; details: 10 and 25 µM, 45 min 35°C pretreatment, n = 3 experiments
Outline: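 PA14 (0.8×10^8 cfu in 100 µl dilute phosphate saline) was pre-incubated 45 min at 35°C with or without 10 or 25 µM test peptide. Cells were then given 1 µl of 10 mM [1,4-14C]spermidine stock (0.1 mCi/ml) for 15 min at 35°C. Pellets were washed four times with phosphate-buffered saline and counted by liquid scintillation, last wash also counted. Molecules per cell were estimated from a spermidine standard curve.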

FeoB = format: binding, P. aeruginosa PAO1; details: overnight 4°C, 0.15 M NaCl; eluted with 0.5 and 1 M KCl, not 0.3 M KCl; n = 3 experiments
Outline: (§1)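 Cys-extended test peptide (2 mg) was coupled to SulfoLink resin in 50 mM Tris pH 8.5, 5 mM EDTA, 3 h room temperature. His-tagged transporter was Ni-Sepharose purified (4 h, 4°C; imidazole elution) and applied to the column; the flowthrough was collected. Columns were washed with 10 mM HEPES, 0.05% dodecyl-maltoside, 0.15 M KCl, then step-eluted with 0.3, 0.5, 1.0 M KCl. Unboiled fractions went to 4–20% SDS-PAGE and anti-His (1 µg/ml, overnight 4°C) western with IRDye secondary.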

PotH = target: T1, PotH (Escherichia coli, UniProt P31135); format: binding, E. coli; details: overnight 4°C, 0.15 M NaCl; eluted with 0.5 and 1 M KCl, not 0.3 M KCl; n = 3 experiments
T1 sequence (P31135 1-317): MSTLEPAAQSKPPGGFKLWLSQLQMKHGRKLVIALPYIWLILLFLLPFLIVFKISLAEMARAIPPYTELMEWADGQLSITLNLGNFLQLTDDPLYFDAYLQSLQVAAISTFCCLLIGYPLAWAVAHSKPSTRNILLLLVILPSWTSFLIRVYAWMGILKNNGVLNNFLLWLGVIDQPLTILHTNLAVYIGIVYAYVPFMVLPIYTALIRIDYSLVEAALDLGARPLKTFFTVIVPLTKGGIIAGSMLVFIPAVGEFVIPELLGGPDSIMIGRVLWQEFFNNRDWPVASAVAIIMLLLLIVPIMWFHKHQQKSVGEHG
Outline: as §1

thrombin = thrombin (Homo sapiens, UniProt P00734); test: N-104 affinity column screen of human tears, thrombin western blot; format: binding; details: pooled human basal tears, 5 hours 4°C, KCl elution, anti-thrombin western blot
Outline: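 Basal tears were collected 5 min on Schirmer strips after 0.5% proparacaine, eluted at 4°C in phosphate-buffered saline and pooled (170 µl). The pool was diluted fivefold with protease inhibitors, agarose-precleared, and split by protein between test-peptide and control-peptide columns for 5 h at 4°C. Elution was 0.3/0.5/1.0 M KCl; the 0.5 M eluate went to MS (human UniProt search). Unboiled fractions: 4–20% SDS-PAGE, polyclonal anti-thrombin 1 µg/ml overnight 4°C, LI-COR detection.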

[4] = Solubility of synthetic loop peptides in solvents; format: physicochemical; details: lyophilized synthetic peptide, acetylated and amidated
Outline: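 Synthetic outer-loop peptides were N-acetylated and C-amidated, ≥95% HPLC purity, and stored lyophilized at −80°C. Each was […] as required before competition binding at 0–250 µM.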

[5] = test system: PA14 pathogenesis in C. elegans N2; test: C. elegans - PA14 liquid infection; format: in vivo, Caenorhabditis elegans; details: SYTOX Orange uptake of dead worms
Outline: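 Young adult worms (raised from L1 on NGM with E. coli OP50 at room temperature, washed off in M9, pelleted 1200×g 2 min) were placed ~50 per well in 150 µl 90% M9/10% LB. They were incubated aerobically with an equal volume of PA14, feoB/potH/yaiW transposon mutants, or OP50, diluted to 10^7 cfu/ml and pre-treated with 50 µM test peptide for 5 h at 35°C. After 3 days, equal volume 6 µM SYTOX Orange was added; imaged next day, transmitted and 535/610 nm fluorescence.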

P. aeruginosa PA14 [6] = test: N-104 resistance assay over 30 generations; format: cell-based, Pseudomonas aeruginosa; details: through 30 generations, sub-MIC and MIC exposure; n = 2 experiments
[7] = test system: PA14 feoB, potH and yaiW transposon mutants; test: CFU killing assay of PA14 transposon mutants; format: cell-based, Pseudomonas aeruginosa; details: 10^6 cfu/ml, 30 mOsm/l; n = 3 experiments
Outline: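 Suspensions were exposed to test peptide or left untreated ~8 h at 35°C. 2 µl were spotted on LB agar, with or without selective antibiotic, incubated overnight at 37°C and imaged; n = 3 experiments.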

## NCCCCNCCCN [spermidine]
P. aeruginosa PA14 [1]; PA14, 5 µM N-104 plus polyamine at or below 100 µM, n = 3 experiments
  effect of exogenous polyamine on N-104 bactericidal activity: inhibited N-104 bactericidal activity in a concentration-dependent manner
P. aeruginosa PA14 [2]
  concentrations toxic for PA14: greater than 100 µM

## Ac-AKAGKGMHGGVPGG-NH2 [N-80/C-25]
[3]
  effect on ^14C-spermidine uptake: almost similar inhibitory effect

## EDASSDSTGADPAQEAGTSKPNEE-NH2 [C-95]
FeoB
  binding of His tagged FeoB to column immobilized peptide: Neither bound
PotH
  binding of His tagged PotH to column immobilized peptide: Neither bound
thrombin
  capture of thrombin from human tears by column immobilized peptide: None bound

## Ac-GAFFGQGGA-NH2 [FeoB outer loop 3 synthetic peptide]
[4]
  solubility in water and organic solvents: not water, DMSO, methanol, isopropanol nor acetonitrile soluble
  solvent in which the peptide dissolved: ammonia water and acetic acid

## Ac-AQKLLKKFSSLKPWA [N-104:L114S]
P. aeruginosa PA14 [1]
  minimum inhibitory concentration (MIC): 2 µM

## Ac-INIGGALQP-NH2 [FeoB outer loop 1 synthetic peptide]
[4]
  solubility in water and organic solvents: not water, DMSO, methanol, isopropanol nor acetonitrile soluble
  solvent in which the peptide dissolved: formic or acetic acid

## Ac-AQKLLKKFSLLKPWA [N-104]
P. aeruginosa PA14 [1]; two osmolalities (30 and 300 mOsm/l)
  dependence of PA14 killing efficacy on osmolarity: efficacy diminishes as osmolarity increases
[5]
  effect of peptide alone on C. elegans: no apparent effect
P. aeruginosa PA14 [6]
  development of resistance of PA14: No stable resistance
[7]
  killing of PA14 transposon mutant lacking YaiW: partially resistant
FeoB
  binding of His tagged FeoB to column immobilized peptide: high affinity ligation
PotH
  binding of His tagged PotH to column immobilized peptide: high affinity ligation
thrombin
  capture of thrombin from human tears by column immobilized peptide: binds

## Ac-AQKLLKKFSLSKPWA [N-104:L115S]
P. aeruginosa PA14 [1]
  minimum inhibitory concentration (MIC): 2 µM
